Mdm2 ligase inh = inhibitors of human Mdm2 E3 ubiquitin ligase; Q00987; cell-based MDM2 ubiquitination luciferase reporter, 2 h; 0 = plate control, 100 = twice control, blank-subtracted; signal enhancement, % at 5 µM; 210,000 compounds, 0.11% hits; AID 1230;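 active means signal enhancement of 30% or more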;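 further: luminescence tracks abundance of the self-degrading MDM2-luciferase fusion protein; higher signal means inhibition of MDM2 E3 ligase activity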
Target sequence (Q00987 whole entry, looked up, the tested form may be a part): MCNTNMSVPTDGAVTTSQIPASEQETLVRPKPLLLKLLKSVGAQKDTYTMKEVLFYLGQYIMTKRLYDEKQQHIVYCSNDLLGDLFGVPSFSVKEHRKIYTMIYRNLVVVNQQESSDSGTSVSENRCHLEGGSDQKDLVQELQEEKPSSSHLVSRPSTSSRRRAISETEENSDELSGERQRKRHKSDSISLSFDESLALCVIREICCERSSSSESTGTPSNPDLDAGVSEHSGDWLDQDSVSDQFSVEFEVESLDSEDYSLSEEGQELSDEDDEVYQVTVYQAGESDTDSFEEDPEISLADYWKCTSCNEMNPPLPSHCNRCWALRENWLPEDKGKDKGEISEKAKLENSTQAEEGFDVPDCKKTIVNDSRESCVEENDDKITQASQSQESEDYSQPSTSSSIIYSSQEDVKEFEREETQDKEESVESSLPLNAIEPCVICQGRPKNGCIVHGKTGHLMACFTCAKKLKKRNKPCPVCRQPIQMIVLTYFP
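Buffer or medium: Cells held in DMEM | Assay system: Stable mammalian line carrying autodegrading MDM2–luciferase fusion reporter | Quantity: 2000 cells/well | Times: 4 h settle plus 2 h compound, 37 °C | Doses: One concentration, 5 µM, with 0.2% DMSO | Technique: Luminescence with SteadyLite reagent, 15 min at room temperature | Benchmarks: Plate controls and plate blanks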
NF-kB neuron act = NF-kB expression increase, human neuronal cells | NF-kB reporter expression; active compounds read high | 190,000 compounds, 1.6% hits | AID 1239 | fold change at 12.5 µM; in the data active means fold change above about 3.3
APP 5'UTR act = activates APP 5'UTR luciferase reporter; SH-SY5Y APP 5'UTR luciferase reporter, luminescence; zero percent = DMSO vehicle wells; activation, % at 2 µM; 190,000 compounds, 1% hits; AID 1276;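 active means activation above a set limit, based on mean plus 3 SD of controls, cut at about 140% in these data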
AHR act = activates the human aryl hydrocarbon receptor | AHR-responsive luciferase reporter cells, luminescence | activation, % at 5 µM | 320,000 compounds, 2.5% hits; in the data active means activation above about 47%;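 further: 0% = vehicle wells and 100% = reference agonist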
PERK inhibitor = inhibitors of human PERK kinase. CHO PERK-DD fusion, SEAP luminescence translation reporter. inhibition, % at 5.6 µM. 220,000 compounds, 0.17% hits;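 active means inhibition above the mean inhibition of all tested compounds plus 3 SD, set separately per screening campaign, cut at about 2.9% in these data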;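 further: PERK kinase domain activated by AP20187 dimerizer at 100 nM; 0% = DMSO with dimerizer and 100% = rapamycin at 8.4 µM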
STAT1 act = STAT1 signaling activation | NIH 3T3 STAT1-luciferase reporter, IFN-gamma, luminescence; 100% = IFN-gamma alone, no compound | 200,000 compounds, 2.6% hits | activation (% of control), % at 5.5 µM;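 active means activation above the screen-wide mean activation plus 3 SD, cut at about 130% in these data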;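 further: raw ratio to IFN-gamma control signal so 100% means no change and 0% no light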
STAT1 activ conf = STAT1 activation, confirmation assay; shares compounds with STAT1 act; NIH 3T3 STAT1-luciferase reporter, IFN-gamma potentiation, luminescence; 100% = IFN-gamma EC80 alone, no compound; activation (% of control), % at 5.7 µM; 1,200 compounds, 97% hits; AID 1262;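 active means activation above a set limit carried over from the earlier primary STAT1 screen, cut at about 140% in these data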;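 further: simple ratio to median IFN-gamma plus DMSO wells so 0% means no light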
NFkB act = activates NF-kappaB, counter-screen to STAT1 activators | shares compounds with STAT1 act | HEK293T NF-kB luciferase reporter, TNF-alpha stimulated, luminescence; 100% = TNF-alpha with vehicle only | activation (% of control), % at 5.7 µM | 1,200 compounds, 43% hits | AID 1306;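 active means activation above the mean of solvent-only control wells plus 3 SD, set per campaign, cut at about 130% in these data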;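 further: TNF-alpha given at a submaximal dose yielding about 80% of full reporter signal; values are well signal over median control so 100% means no change and 0% no light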
STAT3 act STAT1c = human STAT3 activation in STAT1 activator counter-screen; shares compounds with STAT1 act; U3A cells STAT3-luciferase reporter, IL-6, luminescence; cells lack STAT1; 100 = IL-6 alone, no compound effect; activation (% of control), % at 5.7 µM; 1,200 compounds, 46% hits; AID 1316;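 active means activation above the solvent-only control well mean plus 3 SD, set per plate batch, cut at about 110% in these data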;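 further: 0% = no luminescence and 100% = median IL-6 plus DMSO wells; higher means more STAT3 reporter activation so hits are non-selective activators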
Numbers without * were called inactive; . = no result given. Sampled rows, rich in hits. Any-hit rate of the full collection: about 4.5%.

SMILES	Mdm2 ligase inh	NF-kB neuron act	APP 5'UTR act	AHR act	PERK inhibitor	STAT1 act	STAT1 activ conf	NFkB act	STAT3 act STAT1c
O=C(Cc1cccs1)Nc1cccc(-c2nc3cc4ccccc4cc3[nH]2)c1	-9.7	4.76*	195.4*	0.4	-1.2	197.4*	269.7*	157.7*	106.5
CCNC(=S)N=Nc1c(O)[nH]c2ccc([N+](=O)[O-])cc12	-6.1	1.19	0.4	27.3	0.8	96.4	.	.	.
Cc1occc1C(=O)Nc1cccc2ccccc12	-8.6	7.69*	135.2*	24.8	-0.3	172.2*	219.0*	136.9*	109.9
COc1cc(CC(=O)OCC(=O)NC2CCCCC2C)cc(OC)c1OC (stereo unspecified)	.	.	.	-0.2	.	.	.	.	.
CC1CCN(CC(O)COc2ccc(-c3ccccc3)cc2)CC1 (stereo unspecified)	.	.	.	-0.6	.	.	.	.	.
Cc1ccc(-c2cc3nc4c(c(=O)n3[nH]2)CCCC4)cc1	.	.	89.0	14.6	0.8	174.2*	232.0*	113.6	96.2
Cc1ccnc(NC(=O)Nc2ccc3c(c2)N(C)C(=O)CS3)c1	-16.0	1.13	38.1	5.5	-0.7	181.2*	191.7*	134.7*	96.4
COc1ccc(/C=C(\CC(=O)O)c2nc3ccccc3o2)cc1	-25.6	0.9	76.2	7.9	1.2	150.8*	160.1*	135.8*	116.5*
c1ccc(N2CCN(c3cnc4ccccc4n3)CC2)cc1	2.2	6.52*	11.0	-6.9	-0.6	175.1*	218.9*	130.4	97.4
O=C1CSC(=Nc2ccccc2Cl)N1	-23.5	1.26	7.1	1.4	1.0	107.1	.	.	.
CCOc1ccc2c(c1)-c1c(ssc1=S)C(C)(C)N2C(=O)c1ccco1	-7.9	1.11	3.0	19.4	-0.8	107.0	.	.	.
COc1ccc(CSc2nnnn2-c2ccccc2)cc1	-7.5	1.06	-5.9	2.2	0.2	95.9	.	.	.
COc1cccc(-c2noc(-c3ccoc3C)n2)c1	-7.2	2.92	109.4	69.3*	3.1*	159.9*	192.0*	134.3*	110.8*
Fc1ccc(OCc2nnc(-c3ccccc3Br)o2)c(Cl)c1	.	.	.	-7.9	.	.	.	.	.
CCOC(=O)C1CCN(C(=O)C2CCCN2S(=O)(=O)c2ccc(Cl)cc2)CC1 (stereo unspecified)	.	.	.	5.6	.	.	.	.	.
O=C(Nc1ccc(-c2nc3ncccc3o2)cc1)c1ccco1	-13.5	2.7	92.0	-2.0	-1.3	160.5*	173.3*	126.1	102.1
O=c1[nH]c2ccccc2nc1Cc1ccc(Cl)cc1	.	.	.	0.6	.	.	.	.	.
CCOC(=O)C1CCCN(S(=O)(=O)c2ccc(-c3cc(C)no3)s2)C1 (stereo unspecified)	.	.	.	1.2	.	.	.	.	.
COC(=O)c1ccc(SCC(=O)NCc2ccccc2)c([N+](=O)[O-])c1	.	.	.	1.1	.	.	.	.	.
O=C(Nc1nnc(-c2cccs2)o1)c1cccc(F)c1	.	.	1.7	12.6	-0.3	109.6	.	.	.
Cc1ccc(C(=O)Nc2cccc(S(=O)(=O)N3CCCC3)c2)o1	.	.	.	0.4	.	.	.	.	.
O=C(O)c1ccccc1C(=O)Nc1ccc(-c2csc(-c3ccccc3)n2)cc1	-10.1	1.74	59.6	3.3	-0.1	157.4*	141.4*	122.8	100.2
COc1ccccc1Nc1nc(-c2sc(NC(=O)c3ccc([N+](=O)[O-])cc3)nc2C)cs1	-14.4	0.9	56.6	18.6	-0.3	94.2	.	.	.
COc1ccc(/C=C2\Cc3ccccc3C2=O)cc1OC	-2.1	.	.	.	-1.6	.	.	.	.
CNC(=O)c1c(Br)cnn1-c1ccc(C)cc1	-22.6	2.9	129.6	22.1	0.1	152.2*	179.9*	131.1	115.7*
SMILES	Mdm2 ligase inh	NF-kB neuron act	APP 5'UTR act	AHR act	PERK inhibitor	STAT1 act	STAT1 activ conf	NFkB act	STAT3 act STAT1c
COc1ccc(N/C=C2/Sc3ccccc3NC2=O)cc1	-16.3	1.79	104.1	55.0*	-0.4	166.2*	169.9*	112.5	107.1
O=c1c2ccccc2nnn1CSc1ccccc1F	-27.8	4.66*	152.3*	44.5	0.5	159.9*	198.3*	115.3	103.2
COc1ccc(N=Cc2sc(O)c3ccccc23)cc1	4.7	13.1*	213.8*	38.2	-0.7	172.8*	331.3*	154.3*	103.8
CCNC(=S)/N=C(\N)Nc1nc(C)c2cc(C)ccc2n1	-9.4	2	66.3	77.3*	1.8	182.2*	178.8*	141.1*	125.2*
CCOC(=O)Cc1csc(SCC(=O)NC2CCS(=O)(=O)C2)n1 (stereo unspecified)	.	.	.	-1.1	.	.	.	.	.
Cc1cnc(NC(=O)COc2ccccc2)s1	-10.9	4.26*	167.7*	-8.7	0.6	166.3*	179.4*	130.3	100.7
Cc1ccc2nc(-c3ccc(NC(=O)c4ccco4)cc3)[nH]c2c1	-21.4	2.79	113.3	-10.5	-1.9	160.4*	187.1*	136.2*	104.9
COc1ccccc1NC(CC(=O)c1ccccc1)C(=O)OCC(=O)c1ccc(F)cc1 (stereo unspecified)	2.2	1.22	89.2	14.4	-0.4	160.9*	185.2*	127.4	102.4
COc1cc2c(cc1OC)CN(c1ccc([N+](=O)[O-])cc1Cl)CC2	-9.4	1.1	-5.8	0.3	-0.7	96.8	.	.	.
C=CCNc1ncnc2c1cnn2-c1ccc(OC)cc1	-18.2	4.54*	148.5*	-7.8	0.6	177.7*	233.9*	126.0	107.6
CCOC(=O)CSc1nc(-c2ccncc2)ccc1C#N	-19.2	8.91*	184.9*	-8.9	0.2	158.6*	190.4*	131.4	105.6
O=c1oc(Nc2cccc(Cl)c2)nc2ccccc12	11.0	2.43	71.1	7.1	1.7	157.1*	176.7*	117.9	157.5*
COc1ncccc1-c1nnn(-c2ccc(C)cc2)n1	.	3.72*	98.5	18.1	2.0	152.3*	205.2*	140.8*	117.2*
O=S(=O)(c1ccccc1)c1ncc(C(F)(F)F)cc1Cl	-4.8	1.07	-11.9	.	0.7	86.0	.	.	.
O=C(c1ccc(S(=O)(=O)N2CCCCC2)cc1)N1CCN(CCN2C(=O)c3cccc4cccc(c34)C2=O)CC1	-13.8	1.06	-11.4	-1.0	0.6	102.2	.	.	.
CC(C)=CC(=O)Nc1ccc(Br)cc1	-12.7	5.61*	123.4	1.2	0.4	154.3*	171.6*	141.2*	108.7
CN(C)c1ccc(/C=N/NC(=O)c2ccco2)cc1	-36.2	5.56*	110.4	29.1	0.7	160.3*	173.7*	114.2	105.4
Cc1c(C(=O)Nc2nnc(C3CC3)s2)oc2c(Cl)cccc12	.	.	.	31.5	.	.	.	.	.
